For experiment [1], the target named is T1, 5-hydroxytryptamine receptor 1B (Homo sapiens, UniProt P28222). The experiment can be described thus: Binding affinity towards human 5-hydroxytryptamine 1B receptor using [3H]5-HT trifluoroacetate as radioligand. Put shortly: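 Membrane homogenate (0.1 mg protein/well) incubated in triplicate with [3H]-5-HT (2.5 nM final) in 50 mM Tris, 10 mM MgSO4, 0.5 mM EDTA, 10 µM pargyline, 0.1% ascorbic acid, pH 7.4. Incubation 60 min at room temperature. Nonspecific binding defined with 20 µM 5-HT. Filtration over GF/B, scintillation counting.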

In experiment [2] the target is T2, 5-hydroxytryptamine receptor 1D (Homo sapiens, UniProt P28221). The experiment can be described thus: Binding affinity towards human 5-hydroxytryptamine 1D receptor using [3H]5-HT trifluoroacetate as radioligand.
Experiment [3] concerns the target Serotonin 1 receptors; 5-HT1B & 5-HT1D (Homo sapiens) (UniProt P28222+P28221). The experiment can be described thus: Binding Selectivity was determined [Selectivity = Ki against h5-HT1B receptor / Ki against h5-HT1D receptor]. Type of experiment: protein assay.
Experiment [4] concerns the target Adrenergic receptor alpha. The experiment can be described thus: Binding affinity towards Alpha-1 adrenergic receptor. The format is protein assay, Canis lupus familiaris.
The target in experiment [5] is T2, 5-hydroxytryptamine receptor 1D. The experiment can be described thus: Adenyl cyclase activity was expressed as percent forskolin response against 5-hydroxytryptamine 1D receptor at concentration 1 uM. Type of experiment: functional. Put shortly: (§1)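 Agonist test in CHO Pro 5 cells stably transfected with human h5-HT1B or h5-HT1D receptors. Compound added to culture medium with 10 µM forskolin and 0.5 mM IBMX, 30 min at 37 °C. Stopped with cold ethanolic 5 mM EDTA (2:1 v/v) to extract cAMP. cAMP measured by enzyme immunoassay; mean ± SEM from three or more experiments.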

For experiment [6] the target is unchanged. The experiment can be described thus: Adenyl cyclase activity was expressed as percent forskolin response against 5-hydroxytryptamine 1D receptor at concentration 10 uM. The format is functional. In short, it runs like this: as §1
The target in experiment [7] is T1, 5-hydroxytryptamine receptor 1B. The experiment can be described thus: Adenyl cyclase activity was expressed as percent forskolin response against 5-hydroxytryptamine 1B receptor at concentration 1 uM. The format is functional. Put shortly:
as §1

Experiment [8] has as its target T3, Adrenergic receptor alpha-2 (Homo sapiens, UniProt P08913+P18825+P18089).
T3 sequence (P08913 whole entry): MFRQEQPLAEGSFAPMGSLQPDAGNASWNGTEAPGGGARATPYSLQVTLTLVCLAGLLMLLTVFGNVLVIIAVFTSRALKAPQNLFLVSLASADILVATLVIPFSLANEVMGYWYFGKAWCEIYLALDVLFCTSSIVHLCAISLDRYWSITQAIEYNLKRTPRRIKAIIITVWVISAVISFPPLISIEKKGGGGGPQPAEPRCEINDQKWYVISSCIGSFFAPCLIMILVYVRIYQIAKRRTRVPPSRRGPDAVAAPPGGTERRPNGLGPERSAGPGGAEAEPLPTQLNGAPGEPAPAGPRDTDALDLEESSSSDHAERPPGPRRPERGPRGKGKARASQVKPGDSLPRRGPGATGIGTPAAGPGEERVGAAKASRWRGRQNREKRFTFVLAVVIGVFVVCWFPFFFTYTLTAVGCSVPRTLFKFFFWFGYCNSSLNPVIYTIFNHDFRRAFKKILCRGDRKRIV
T3 sequence (P18825 whole entry): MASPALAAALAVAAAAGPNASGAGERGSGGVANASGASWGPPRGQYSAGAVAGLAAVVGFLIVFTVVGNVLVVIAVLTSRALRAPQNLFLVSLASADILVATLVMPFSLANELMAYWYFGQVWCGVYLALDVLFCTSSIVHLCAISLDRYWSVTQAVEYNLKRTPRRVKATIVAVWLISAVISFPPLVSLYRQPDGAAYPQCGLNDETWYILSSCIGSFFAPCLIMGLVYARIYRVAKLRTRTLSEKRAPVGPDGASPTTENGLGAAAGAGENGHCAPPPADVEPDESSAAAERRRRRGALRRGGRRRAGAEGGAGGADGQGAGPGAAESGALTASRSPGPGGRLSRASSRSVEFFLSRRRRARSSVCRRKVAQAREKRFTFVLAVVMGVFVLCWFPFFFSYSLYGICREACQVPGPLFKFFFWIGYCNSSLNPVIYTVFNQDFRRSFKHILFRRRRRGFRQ
T3 sequence (P18089 whole entry): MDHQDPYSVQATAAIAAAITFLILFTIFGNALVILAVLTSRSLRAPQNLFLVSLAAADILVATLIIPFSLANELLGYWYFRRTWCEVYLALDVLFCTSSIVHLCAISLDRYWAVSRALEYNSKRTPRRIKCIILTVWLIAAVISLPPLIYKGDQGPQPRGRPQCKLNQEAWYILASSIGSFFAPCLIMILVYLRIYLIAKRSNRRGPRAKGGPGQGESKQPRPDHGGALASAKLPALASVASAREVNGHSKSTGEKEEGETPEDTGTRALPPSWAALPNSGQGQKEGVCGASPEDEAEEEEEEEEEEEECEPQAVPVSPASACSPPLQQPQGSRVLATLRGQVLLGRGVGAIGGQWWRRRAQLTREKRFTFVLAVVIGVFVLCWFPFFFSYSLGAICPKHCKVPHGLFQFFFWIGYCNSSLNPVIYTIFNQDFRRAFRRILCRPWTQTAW
Briefly: Binding affinity towards Alpha-2 adrenergic receptor. The format is protein assay.

Experiment [9] deals with T1, 5-hydroxytryptamine receptor 1B. Briefly: Adenyl cyclase activity was expressed as percent forskolin response against 5-hydroxytryptamine 1B receptor at concentration 10 uM. The format is functional. In short, it runs like this:
as §1

A short description of experiment [10]: Tested for 5-hydroxytryptamine 1D like receptor-mediated vascular effect in rabbit saphenous vein (RSV).

Structures are written as SMILES. Some results are limits rather than exact numbers.

T1 sequence (P28222 whole entry): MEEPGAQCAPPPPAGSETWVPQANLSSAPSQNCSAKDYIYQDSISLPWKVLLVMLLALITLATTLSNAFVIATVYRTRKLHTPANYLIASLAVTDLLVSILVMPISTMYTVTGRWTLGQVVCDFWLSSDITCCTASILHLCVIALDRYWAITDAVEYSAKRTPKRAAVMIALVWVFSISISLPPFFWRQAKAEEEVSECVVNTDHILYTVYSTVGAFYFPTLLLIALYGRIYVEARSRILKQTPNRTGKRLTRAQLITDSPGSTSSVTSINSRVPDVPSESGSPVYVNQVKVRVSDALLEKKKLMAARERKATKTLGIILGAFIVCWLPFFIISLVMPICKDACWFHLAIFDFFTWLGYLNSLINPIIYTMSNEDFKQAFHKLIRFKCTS
T2 sequence (P28221 whole entry): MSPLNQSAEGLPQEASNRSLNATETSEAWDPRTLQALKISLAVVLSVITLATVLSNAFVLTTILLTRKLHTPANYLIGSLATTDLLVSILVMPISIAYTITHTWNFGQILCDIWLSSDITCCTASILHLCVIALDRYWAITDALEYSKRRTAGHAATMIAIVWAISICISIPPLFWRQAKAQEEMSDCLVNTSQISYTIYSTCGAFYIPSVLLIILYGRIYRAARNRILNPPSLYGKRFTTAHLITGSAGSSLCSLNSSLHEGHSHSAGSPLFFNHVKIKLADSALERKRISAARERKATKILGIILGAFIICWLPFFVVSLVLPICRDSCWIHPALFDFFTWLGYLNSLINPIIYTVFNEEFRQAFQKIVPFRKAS

`Cc1cc(C(C)(C)C)cc(C)c1CC1=NCCN1C` registered a Ki in experiment [1] greater than 5000 nM.
Turning to `Oc1cccc(CC2=NCCN2)c1`, the Ki in experiment [2] is greater than 10000 nM; in experiment [1] it was 3740 nM. In experiment [3], the Selectivity is less than 1.
As for `Cc1cc(C(C)C)cc(C)c1CC1=NCCN1`, the Ki in [2] was 1.1 nM; in experiment [4] it was 65 nM; in [8], greater than 500 nM. For the same compound, the Response came to 34% in [5], 34% in experiment [6], 53% in [7] and 56% in [9]. The same compound returned a Selectivity in [3] of 34. The compound also yielded an EC50 in experiment [10] of 138 nM.
`Cc1cc(C(C)(C)C)c(O)c(C)c1CC1=NCCN1` [OXYMETAZOLINE]: in experiment [1], the Ki turned out to be 0.3 nM. The Response stood at 40% in [5], 35% in experiment [6], 57% in [7] and 40% in experiment [9].
`CCCCc1ccc(CC2=NCCN2)cc1`: the Ki in experiment [2] was 2520 nM; in experiment [1], greater than 10000 nM. The Selectivity in experiment [3] is greater than 4.
In [3], `Cc1cc(Br)cc(C)c1CC1=NCCN1` returned a Selectivity of 21.
On to `Brc1ccc(CC2=NCCN2)cc1`, for which the figures for the Ki in [2] and in experiment [1] were 4390 nM and greater than 10000 nM, respectively. The Selectivity in experiment [3] was greater than 2.
On to `CN1CCN=C1Cc1ccccc1`, for which the Ki in experiment [1] was greater than 10000 nM.
The same measure, in the same setting: the result for `COc1cccc(CC2=NCCN2)c1` reads 1630 nM.
Turning to `Cc1cc(C(C)(C)C)ccc1CC1=NCCN1`, the values for the Ki in experiment [4] and in experiment [8] were 154 nM and greater than 500 nM, respectively. The Response in experiment [5] is 51%; in experiment [6], 50%; in experiment [7] it was 63%; in experiment [9] it was 58%. This compound also came in with a Selectivity in experiment [3] of 105. For the same compound, a half-maximal response in experiment [10] (EC50) required 1670 nM.
For `c1ccc(CC2=NCCN2)cc1` [TOLAZOLINE], the Ki in experiment [2] and in experiment [1] was greater than 10000 nM in each case.
As for `CC(C)(C)c1ccc(CC2=NCCN2)cc1`, the Ki in experiment [1] amounted to 6830 nM; in experiment [4], 2625 nM; in [8], 1120 nM. For the same compound, the Response in [5] turned out to be 69%; in [6], 65%; in experiment [7], 99%; in experiment [9], 86%. The compound further returned a Selectivity in experiment [3] of 65. Moreover, in [10], the EC50 is greater than 10000 nM.
For `Nc1ccc(CC2=NCCN2)cc1`, the Ki in experiment [2] and in experiment [1] was greater than 10000 nM in each case.
`Cc1cccc(C)c1CC1=NCCN1`: the results for the Ki in experiment [2] and in experiment [1] were 2210 nM and greater than 10000 nM, respectively. The same compound yielded a Selectivity in [3] greater than 4.
Consider `CNCCc1c(C)cc(C(C)(C)C)cc1C`, for which the figures for the Ki in [2] and in experiment [1] were greater than 5000 nM and greater than 10000 nM, respectively.
As for `Cc1cc(C)c(CC2=NCCN2)c(C)c1`, the Ki in [2] was determined as 72 nM. For the same compound, the Response in [5] was determined as 23%; in experiment [6] it was 49%; in [7], 49%; in [9] it was 52%. Besides, the Selectivity in experiment [3] stood at 48. In [10], this compound gave an EC50 of 150 nM.
Regarding `Cc1cc(C(C)(C)C)cc(C)c1CCN`, the Ki in experiment [2] is 1360 nM; in [1], greater than 10000 nM.
Regarding `Cc1ccc(CC2=NCCN2)c(C)c1O`, the Ki in experiment [2] worked out at 1900 nM; in experiment [1], 2000 nM. Moreover, in experiment [3], the Selectivity amounted to 1.
With `c1ccc(-c2ccc(CC3=NCCN3)cc2)cc1`, the Ki in [2] and in experiment [1] was greater than 10000 nM each time.
As for `CCCc1ccc(CC2=NCCN2)cc1`, the Ki in experiment [2] was 2380 nM; in [1], greater than 10000 nM. The compound further displayed a Selectivity in experiment [3] greater than 4.
Regarding `CC(C)c1ccc(CC2=NCCN2)cc1`, the Selectivity in [3] stood at 8.
On to `CCc1ccc(CC2=NCCN2)cc1`, for which the Ki in experiment [2] and in experiment [1] was greater than 10000 nM each time.
In the case of `Cc1cc(C(C)(C)C)cc(C)c1CC1=NCCN1` [XYLOMETAZOLINE], the Ki in [1] was 14 nM; in [4], 91 nM; in experiment [8], greater than 500 nM. For the same compound, the Response in experiment [5] worked out at 38%; in experiment [6], 41%; in [7], 51%; in experiment [9], 64%.
Consider `Cc1ccc(CC2=NCCN2)c(C)c1OCc1ccccc1`, for which the figures for the Ki in experiment [2] and in experiment [1] were 1100 nM and 3860 nM, respectively. The compound also had a Selectivity in experiment [3] of 4.
With `O=[N+]([O-])c1ccc(CC2=NCCN2)cc1`, the Ki in [2] and in [1] was greater than 10000 nM each time.
Consider `Cc1ccc(O)c(C)c1CC1=NCCN1`, for which the Ki in experiment [2] came out at 1040 nM; in experiment [1], 5790 nM. Moreover, in experiment [3], the Selectivity turned out to be 6.

As usually defined, the Ki is a measure of affinity in units of concentration, obtained from inhibition or displacement. A word on the EC50: it is the concentration at which the effect is half-maximal. A higher EC50 goes with a need for much substance.
